Out of some 330,000 compounds screened, about 350 (0.11%) were called active. The entries come from a sample that favours actives as a whole. Values without a mark were called inactive.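 Rule for the calls: active = activation above the mean of all tested compounds plus 3 SD (cut at about 21% in these data); inactive = the rest.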
Molecular target: Caspase-3 (Homo sapiens) (UniProt P42574)
Assay: activators of human procaspase-3 D3A mutant, primary screen, biochemical, absorbance, PC-3 D3A mutant, single concentration (AID 463141);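 note: 0% = DMSO alone and 100% = DMSO wells spiked with extra 5 µM PC-3 D3A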
Conditions: recombinant procaspase-3 D3A, Ac-DEVD-pNA absorbance 405 nm; at 8.5 µM; stronger effect = higher value
Summary of the method: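 Assay system: Procaspase-3 D3A mutant, all three cleavage aspartates alanine. Buffer or medium: Zinc-free HEPES saline buffer with Triton X-100. Times: 1 h compound preincubation, 2 h substrate hydrolysis at 25 °C. Measured by: 405 nm absorbance of p-nitroaniline, reads at 0 and 120 min. Read-out basis: percent activation relative to control range. Replicates: singlicate.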

Chain of Caspase-3 (Homo sapiens) (P42574 whole entry D9A/D28A/D175A): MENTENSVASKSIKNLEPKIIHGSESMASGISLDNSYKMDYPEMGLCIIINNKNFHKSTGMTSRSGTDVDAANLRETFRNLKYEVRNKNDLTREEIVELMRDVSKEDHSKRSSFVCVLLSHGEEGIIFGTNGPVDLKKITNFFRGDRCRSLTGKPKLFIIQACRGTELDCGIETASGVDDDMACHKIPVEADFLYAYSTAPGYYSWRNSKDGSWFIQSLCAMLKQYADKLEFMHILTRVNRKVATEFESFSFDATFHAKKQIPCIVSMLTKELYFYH

Compound	activation
COC(CCN(C)C)(c1ccccc1)c1ccccc1	-2.83%
CCC(C)[C@H](NC(=O)N1CCn2c1nc1ccccc12)C(=O)NCc1ccc(OC)cc1 (some centres not stated)	9.75%
COc1ccccc1C(=O)N1CCN=C1SCc1cccnc1	-6.62%
Cc1cc(C)n(-c2nc(O)cc(=O)[nH]2)n1	13.4%
COc1ccc(/C=N/Nc2nc(-c3ccc(C)cc3)c(C#N)c(=O)[nH]2)cc1	8.75%
CCCC(=O)Nc1nc2ccc(NC(=O)c3c(F)c(F)c(OC)c(F)c3F)cc2s1	8.06%
COc1ccc(OC)c(/C=N/NC(=O)c2ccc[n+](CC(=O)c3ccccc3)c2)c1	-2.7%
O=C(NC1(C(F)(F)F)N=C2SCCN2C1=O)c1ccco1 (configuration not stated)	1.41%
NC(=O)c1nsc(C(=O)N(CCCN2CCOCC2)C(C(=O)NC2CCCCC2)c2ccc(Cl)cc2)c1N (configuration not stated)	-8.01%
CCCN1CCN(C(=O)CCCNC(=O)c2ccc(Cl)cc2)CC1	-2.14%
COC(=O)c1nc2n(n1)C(c1ccc([N+](=O)[O-])cc1)C(C(=O)Nc1ccc(Cl)cc1)=C(C)N2 (configuration not stated)	3.68%
C[C@@H]1CN([C@H](C)CO)C(=O)c2cc(NC(=O)NC3CCCCC3)ccc2O[C@H]1CN(C)S(C)(=O)=O	-10.4%
Cc1cc(F)ccc1S(=O)(=O)Nc1ccc(C(=O)N(C)Cc2ccco2)cc1	12.5%
COc1ccc(Nc2ncc(C(=O)N3CCN(c4ccccc4OC)CC3)c3ccccc23)cc1	30.4% (active)
COCc1c(C(=O)N/N=C\c2cccnc2)nnn1-c1nonc1N	0.8%
CCN(CC)c1ccc(NC(=O)CN2CCN(c3ccccn3)CC2)cc1	-5.15%
COc1ccc(-c2onc3ccc(C(C)=O)cc23)cc1	103% (active)
COc1ccc2sc(-c3ccc(N(C)C)cc3)c(C#CCO)c2c1	21.1%
CC(=O)N1Cc2ccccc2CC1C(=O)O (configuration not stated)	2.69%
CCCn1c(C)cc(C(=O)COC(=O)c2c(C)nn(-c3ccccc3)c2C)c1C	0.04%
COc1ccc2c(c1)c(=O)c(C(=O)c1ccc(Cl)cc1)cn2CC(=O)Nc1ccc(F)cc1	2.32%
Cc1c(S(=O)(=O)N2CC(C)CC(C)C2)c(=O)n(C)c(=O)n1C (configuration not stated)	-6.15%

Compound	activation
COc1ccc2nc(NC(=O)NC3CCCCC3)sc2c1	-1.14%
COC(=O)c1cc(OC)c(OC)cc1NC(=O)C1CCCO1 (configuration not stated)	-0.83%
CCc1c(C)c2ccc(OC3CCCCC3=O)cc2oc1=O (configuration not stated)	3.96%
O=C(Nc1cccc2ccccc12)c1onc2c1CCCC2	2.73%
COc1ccc2nc(Nc3nc4ccc(NC(C)=O)cc4s3)sc2c1	28.4% (active)
CC1CCCN(S(=O)(=O)c2ccc(N(C(=O)c3cnccn3)C(C(=O)NC3CCCCC3)c3cccs3)cc2)C1 (configuration not stated)	3.94%
Cc1ccc(-c2nnc(Nc3ccc(C(=O)N(C)C)cc3)c3ccccc23)cc1S(N)(=O)=O	6.07%
CC(C)C(=O)N1CCN(c2nc(-c3ccccc3)c3c(c2C#N)CC(C)(C)OC3)CC1	5.16%
CCN(c1ccc2c(c1)OCO2)S(=O)(=O)c1cc(Br)cc2c1N(C(=O)C1CC1)CC2	5.06%
CN(C)c1ccc2c(=O)[nH][nH]c(=O)c2c1	10.1%
Cc1ccc(S(=O)(=O)NNC(=S)NC(C)(C)C)cc1	9.08%
COc1ccc(C)cc1Nc1nc(C)nc2c1oc1ccccc12	4.37%
CC(=O)c1ccc(N=C2SCCCN2C(=O)C2CCCCC2)cc1	8.2%
COC(=O)CN1C(=O)[C@H]2[C@@H](C3CC3)N3C(=O)CN(Cc4ccc(-c5ccccc5)cc4)C(=O)[C@@]3(Cc3ccccc3)[C@H]2C1=O	15.8%
CCOc1ccc2c(c1)cc(CN(C(=O)CC)C1CCCCC1)c1nnnn12	0.4%
O=C(Nc1ccccc1-c1nnn(CC(=O)N2CCCc3ccccc32)n1)c1cccc(Cl)c1	0.94%
Cc1ccc(N(C(=O)C(F)(F)F)C(C(=O)NC2CCCCC2)c2ccncc2)cc1C (configuration not stated)	-2.69%
COC(=O)c1sc(N)c(C(=O)OC)c1COC(=O)CNS(=O)(=O)c1ccc(C)cc1	3.17%
COC(=O)c1cnc(Nc2cc(C)ccc2OC)c2ccccc12	35.2% (active)
Cn1cc(CCC(=O)NCc2ccc3c(c2)OCO3)c2ccccc21	11.3%
C[C@H](CO)N1C[C@H](C)[C@@H](CN(C)S(=O)(=O)c2ccc(F)cc2)Oc2ccc(NC(=O)CCC(F)(F)F)cc2C1=O	7.71%
COc1cccc(C(=O)OCc2cc(=O)oc3c(C)c(C)ccc23)c1OC	1.33%

Compound	activation
Cn1nc([N+](=O)[O-])nc1Sc1ccc(C(C)(C)C)cc1	-0.3%
C=CCSc1ccc(S(=O)(=O)N2CCN(C)CC2)cn1	6.46%
COC(=O)c1cc(NC(=O)CN2CCC(C(N)=O)(N3CCCCC3)CC2)cc(C(=O)OC)c1	12.7%
CCCN1C2=C(C(=O)CCC2)C(c2ccc(O)c(Br)c2)C2=C1CCCC2=O	-10.1%
COc1ccc(C2CC(c3cccs3)=NN2c2ccc(F)cc2)cc1OC (configuration not stated)	-19.4%
COc1ccc(CN2CCC(c3nc4ccc(Cl)cc4[nH]3)CC2)cc1	-3.22%
Cc1ccc(C(=O)N2CCCC(c3ccccc3)=N2)cc1	3.86%
CC(C)C[C@H](NC(=O)C1CC(=O)N(c2ccc3c(c2)OCCO3)C1)C(=O)NC1CCCC1 (some centres not stated)	0.18%
COc1ccccc1N=C(C)C1=C(O)COC1=O	-3.88%
COc1ccc(S(=O)(=O)Nc2ccccc2C(=O)N2CCCC2)cc1C	9.9%
O=C(Cn1nc(C(=O)O)c2ccccc2c1=O)Nc1ccc(F)cc1	2.68%
CC(C)C[C@H](NC(=O)[C@@H]1O[C@H]1C(=O)O)C(=O)NCCCCN=C(N)N	2.62%
O=C(NCc1ccccc1)[C@@H]1CSC2c3ccccc3C(=O)N21 (some centres not stated)	5.1%
CC(=O)c1sc(N/N=C/c2ccc(C(C)C)cc2)nc1C	-6.85%
O=[N+]([O-])c1ccc(C=Nc2ccc(Cl)cc2Cl)s1	6.25%
Cc1cc(-c2nc(C)c(-c3nnc(SCC(=O)Nc4ccccc4)n3C)s2)no1	-5.75%
Oc1ccc(-c2onc3ccc(Cl)cc23)cc1	-12.8%
CCCNc1ncnc2sc(C)c(C)c12	-0.52%
O=C(CCNS(=O)(=O)c1ccccc1C(F)(F)F)NCc1ccc2c(c1)OCO2	32.1% (active)
COC(=O)[C@@H]1C[C@@]2(O)[C@H](O)[C@H](O)[C@H](O)C[C@H]2N1Cc1ccc(C(C)(C)C)cc1	1.49%
c1cnc(N2CCN(c3ccc4ccccc4n3)CC2)nc1	2.75%
CC(C)OCCCNC(=O)CN1C(=O)/C(=C/c2ccccc2F)Oc2ccccc21	-1.27%

Compound	activation
COc1ccc(/C=N/Nc2nc3ccccc3c(=O)[nH]2)cc1	30.4% (active)
N#Cc1c(NCCO)ccc([N+](=O)[O-])c1NCCO	3.1%
COc1cc(N=Cc2c(O)c3ccccc3oc2=O)c(OC)cc1Cl	3.99%
CCCNC(=O)CN(Cc1ccccc1F)S(=O)(=O)c1ccc(C)cc1	4.46%
O=S(=O)(N/N=C\c1cccn1-c1ccccc1)c1ccc2ccccc2c1	0.8%
CCOC(=O)CNC(=O)CSc1ccc2nnc(-c3cccnc3)n2n1	0.59%
Cc1ccc(-c2nc(SCC(=O)Nc3ccccc3OC(F)F)c3c(C)c(C(=O)O)sc3n2)cc1	-2.33%
CCC(C)(C)NC(=O)C(c1ccccn1)N(C(=O)c1csnn1)c1ccccc1 (configuration not stated)	2.32%
CCN(CC)S(=O)(=O)c1ccc(Cl)c(C(=O)NC(C)C(c2cccs2)N2CCCC2)c1 (configuration not stated)	0.02%
CC(OC(=O)c1ccc2noc(-c3ccccc3)c2c1)C(N)=O (configuration not stated)	-2.76%
COc1ccccc1N=Cc1c(O)c2ccccc2oc1=O	26.5% (active)
CC(=O)c1ccc(NC(=O)C(C)N(C)CC(=O)Nc2ccccc2Cl)cc1 (configuration not stated)	-3.65%
Cc1cccc(N=Nc2c(O)[nH]c3ccc(F)cc23)c1	12.6%
CCOc1ccc2nc(NCCNC(=O)C(C)(C)C)c(C)cc2c1	-11.1%
Cc1[nH]n(C(N)=S)c(=O)c1N=Nc1ccc(Cl)cc1Cl	-2.96%
CCN(CC)S(=O)(=O)c1ccc(N2CCN(C)CC2)c(NC(=O)Nc2ccccc2F)c1	4.2%
CCC(C)N1CC(=O)N2Cc3[nH]c4ccccc4c3C[C@H]2C1=O (some centres not stated)	0.63%
NC(=O)C1CC=CCC1C(=O)OCC(Cl)=C(Cl)Cl (configuration not stated)	-0.01%
Cc1cccc(C)c1N1C(=O)CN(Cc2ccccc2)C1=S	-3%
N#CC1(NC(=O)COC(=O)CSc2ccc(F)cc2)CCCCC1	-6.99%
COc1ccccc1/C=C/C=N/n1c(-c2ccc(Cl)cc2Cl)n[nH]c1=S	-14.5%
